In ChEMBL document CHEMBL2331355, “Synthesis, structure activity relationship and mode of action of 3-substitutedphenyl-1-(2,2,8,8-tetramethyl-3,4,9,10-tetrahydro-2H,8H-pyrano[2,3-f]chromen-6-yl)-propenones as novel anticancer agents in human leukaemia HL-60 cells” (Eur J Med Chem, 2013):

Columns and labels:
Type in all cases: functional
[1] = system: Caco-2; test: Growth inhibition of human Caco2 cells at 50 uM after 48 hrs by MTT assay; conditions: Caco-2, 48 h, read-out: GI
Procedure, shortened: (§1)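 Single-concentration MTT screen at 50 µM over 48 h in 96-well plates. Compounds giving >50% inhibition were rescreened at 30 µM. OD read at 570 nm, reference 620 nm. Result expressed as % growth inhibition versus untreated control. Mitomycin C, adriamycin or 5-fluorouracil used as positive controls. Mean ± SD of three independent experiments.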

[2] = system: MDA-MB-435; test: Growth inhibition of human MDA-MB-435 cells at 50 uM after 48 hrs by MTT assay; conditions: MDA-MB-435, 48 h, read-out: GI; procedure, shortened: as §1
[3] = system: MIA PaCa-2; test: Growth inhibition of human MIAPaCa2 cells at 50 uM after 48 hrs by MTT assay; conditions: MIA PaCa-2, 48 h, read-out: GI; procedure, shortened: as §1
[4] = system: ASPC1; test: Growth inhibition of human AsPC1 cells at 50 uM after 48 hrs by MTT assay; conditions: ASPC1, 48 h, read-out: GI; procedure, shortened: as §1
[5] = system: HL-60; test: Growth inhibition of human HL60 cells at 50 uM after 48 hrs by MTT assay; conditions: HL-60, 48 h, read-out: GI; procedure, shortened: as §1
[6] = system: MCF7; test: Growth inhibition of human MCF7 cells at 50 uM after 48 hrs by MTT assay; conditions: MCF7, 48 h, read-out: GI; procedure, shortened: as §1
[7] = system: PC-3; test: Growth inhibition of human PC3 cells at 50 uM after 48 hrs by MTT assay; conditions: PC-3, 48 h, read-out: GI; procedure, shortened: as §1

Structure (SMILES)	inhibition of growth at 50 µM [1]	inhibition of growth at 50 µM [2]	inhibition of growth at 50 µM [3]	inhibition of growth at 50 µM [4]	inhibition of growth at 50 µM [5]	inhibition of growth at 50 µM [6]	inhibition of growth at 50 µM [7]
COc1cc(OC)c(/C=C/C(=O)c2cc3c(c4c2OC(C)(C)CC4)OC(C)(C)CC3)c(OC)c1	17%	32%	27%	5%	77%	26%	62%
COc1ccc(/C=C/C(=O)c2cc3c(c4c2OC(C)(C)CC4)OC(C)(C)CC3)cc1	16%	53%	30%	12%	5%	7%	63%
CC1(C)CCc2cc(C(=O)/C=C/c3ccc(Br)cc3)c3c(c2O1)CCC(C)(C)O3	28%	52%	45%	27%	25%	16%	33%
